Measured values: PMC3529145 (Bioconjugate chemistry, 2012)
No end group written: not given here.

How the values were obtained:
Format in all cases: in vivo, mouse
LNCaP tumor = test: Small-animal PET imaging, LNCaP tumor xenograft; conditions: for radioactivity accumulation in LNCaP tumor (PET): PET ROI analysis, i.v. tail vein, dual tumor bearing mice n = 4
How it was run: (§1)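 Male athymic nude mice carried LNCaP (right shoulder, implanted 14 days earlier) and PC-3 (left shoulder) xenografts, each 100–200 mm3 (n = 4). Dosing was by tail vein: 160–170 μCi of labelled peptide in 200 μL 3% EtOH/saline, or 260 μCi of control peptide in 200 μL PBS. Static 15-min microPET scans were taken at 2 and 4 h under isoflurane. Decay-corrected ROI values were expressed as %ID/g by phantom calibration.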

PC-3 tumor = test: Small-animal PET imaging, PC-3 tumor xenograft; conditions: PET ROI analysis, i.v. tail vein, dual tumor bearing mice n = 4
How it was run: as §1

LNCaP tumors = test: Postmortem biodistribution, LNCaP tumor uptake and tumor-to-tissue ratios; conditions: for LNCaP Tumor/kidney ratio: biodistribution

Substance	radioactivity accumulation in LNCaP tumor (PET) (LNCaP tumor; 2 h p.i.)	radioactivity accumulation in LNCaP tumor (PET) (LNCaP tumor; 4 h p.i.)	radioactivity accumulation in PC-3 tumor (PET) (PC-3 tumor; 2 h p.i.)	radioactivity accumulation in PC-3 tumor (PET) (PC-3 tumor; 4 h p.i.)	LNCaP Tumor/kidney ratio (LNCaP tumors; 2 h p.i.)	LNCaP Tumor/kidney ratio (LNCaP tumors; 4 h p.i.)	LNCaP Tumor/liver ratio (LNCaP tumors; mouse, in vivo)	tumor accumulation observed by PET (in words) (LNCaP tumor; PET images of mice bearing LNCaP and PC-3 tumors, negative control)	LNCaP Tumor/blood ratio (LNCaP tumors; mouse, in vivo)	LNCaP Tumor/muscle ratio (LNCaP tumors; mouse, in vivo)
ACEQNPIYWARYADWLFTTPLLLLDLALLVDADEGTG-CO2H [[^18F]-4a]	8.3 ± 1.5 %ID/g	8.5 ± 1.3 %ID/g	4.2 ± 0.4 %ID/g	5.4 ± 0.5 %ID/g	0.3	0.3	0.2			
ACEQNPIYWARYAKWLFTTPLLLLKLALLVDADEGTG-OH [[^18F]-5]					0.4		0.2	lack of any tumor accumulation	0.1	0.4
